Assay results from ChEMBL document CHEMBL3734675, “Synthesis, antimycobacterial and antibacterial activity of fluoroquinolone derivatives containing an 3-alkoxyimino-4-(cyclopropylanimo)methylpyrrolidine moiety” (2015).
≈ marks a conversion by molar mass, not a printed value.

Assays:
Assay type in all cases: functional
[1] = tested on: Staphylococcus epidermidis; assay: Antibacterial activity against methicillin-resistant Staphylococcus epidermidis 14-22 after 18 to 24 hrs by two-fold serial dilution method
How it was run: (§1)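 Agar media, standard twofold serial dilution. MIC is the lowest concentration giving complete inhibition of bacterial growth after incubation at 35 °C for 18–24 h. Ciprofloxacin and levofloxacin were run as comparators.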

Enterococcus faecalis [2] = assay: Antibacterial activity against Enterococcus faecalis 14-1 after 18 to 24 hrs by two-fold serial dilution method
How it was run: (§2)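 Twofold serial dilution in agar media against Gram-positive and Gram-negative strains. Plates incubated at 35 °C for 18–24 h. MIC read as the lowest compound concentration giving complete inhibition of bacterial growth.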

Streptococcus pneumoniae = assay: Antibacterial activity against methicillin-resistant Streptococcus pneumoniae ATCC 19615 after 18 to 24 hrs by two-fold serial dilution method; how it was run: as §1
Staphylococcus aureus [3] = assay: Antibacterial activity against methicillin-resistant Staphylococcus aureus 14-5 after 18 to 24 hrs by two-fold serial dilution method; how it was run: as §1
Klebsiella pneumoniae [4] = assay: Antibacterial activity against extended-spectrum beta-lactamase producing Klebsiella pneumoniae 14-17 after 18 to 24 hrs by two-fold serial dilution method; how it was run: as §2
Enterococcus faecium [5] = assay: Antibacterial activity against Enterococcus faecium 14-6 after 18 to 24 hrs by two-fold serial dilution method; how it was run: as §2
Klebsiella pneumoniae [6] = assay: Antibacterial activity against Klebsiella pneumoniae 14-4 after 18 to 24 hrs by two-fold serial dilution method; how it was run: as §2
Enterococcus faecium [7] = assay: Antibacterial activity against Enterococcus faecium 14-5 after 18 to 24 hrs by two-fold serial dilution method; how it was run: as §2
Staphylococcus aureus [8] = assay: Antibacterial activity against Staphylococcus aureus CMCC 26003 after 18 to 24 hrs by two-fold serial dilution method; how it was run: as §2
Pseudomonas aeruginosa [9] = assay: Antibacterial activity against Pseudomonas aeruginosa ATCC 27853 after 18 to 24 hrs by two-fold serial dilution method; how it was run: as §2
[10] = tested on: Mycobacterium tuberculosis; assay: Antimycobacterial activity against Mycobacterium tuberculosis H37Rv ATCC 27294 incubated for 7 days by microplate Alamar Blue assay; details: H37Rv ATCC 27294, 168 h
How it was run: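 Fluorescence read-out. MIC is the lowest concentration that reduces fluorescence by at least 90% relative to the mean of replicate bacterium-only controls. Isoniazid and rifampicin were included as reference drugs.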

[11] = tested on: Staphylococcus epidermidis; assay: Antibacterial activity against methicillin-sensitive Staphylococcus epidermidis 14-2 after 18 to 24 hrs by two-fold serial dilution method; how it was run: as §2
Staphylococcus aureus [12] = assay: Antibacterial activity against methicillin-resistant Staphylococcus aureus 14-4 after 18 to 24 hrs by two-fold serial dilution method; how it was run: as §1
Staphylococcus aureus [13] = assay: Antibacterial activity against methicillin-sensitive Staphylococcus aureus 14-3 after 18 to 24 hrs by two-fold serial dilution method; how it was run: as §2
[14] = tested on: Staphylococcus epidermidis; assay: Antibacterial activity against methicillin-resistant Staphylococcus epidermidis 14-37 after 18 to 24 hrs by two-fold serial dilution method; how it was run: as §1
Escherichia coli [15] = assay: Antibacterial activity against Escherichia coli 14-1 after 18 to 24 hrs by two-fold serial dilution method; how it was run: as §2
[16] = tested on: Staphylococcus epidermidis; assay: Antibacterial activity against methicillin-resistant Staphylococcus epidermidis 14-21 after 18 to 24 hrs by two-fold serial dilution method; how it was run: as §1
Escherichia coli [17] = assay: Antibacterial activity against Escherichia coli ATCC 25922 after 18 to 24 hrs by two-fold serial dilution method; how it was run: as §2
Klebsiella pneumoniae [18] = assay: Antibacterial activity against Klebsiella pneumoniae 14-1 after 18 to 24 hrs by two-fold serial dilution method; how it was run: as §2
Staphylococcus aureus [19] = assay: Antibacterial activity against methicillin-sensitive Staphylococcus aureus 14-1 after 18 to 24 hrs by two-fold serial dilution method; how it was run: as §2
Enterococcus faecalis [20] = assay: Antibacterial activity against Enterococcus faecalis 14-2 after 18 to 24 hrs by two-fold serial dilution method; how it was run: as §2
Staphylococcus aureus [21] = assay: Antibacterial activity against methicillin-sensitive Staphylococcus aureus 14-4 after 18 to 24 hrs by two-fold serial dilution method; how it was run: as §2
Pseudomonas aeruginosa [22] = assay: Antibacterial activity against Pseudomonas aeruginosa 14-16 after 18 to 24 hrs by two-fold serial dilution method; how it was run: as §2
Pseudomonas aeruginosa [23] = assay: Antibacterial activity against Pseudomonas aeruginosa 14-9 after 18 to 24 hrs by two-fold serial dilution method; how it was run: as §2
Klebsiella pneumoniae [24] = assay: Antibacterial activity against extended-spectrum beta-lactamase producing Klebsiella pneumoniae 14-18 after 18 to 24 hrs by two-fold serial dilution method; how it was run: as §2
[25] = tested on: Staphylococcus epidermidis; assay: Antibacterial activity against methicillin-resistant Staphylococcus epidermidis 14-39 after 18 to 24 hrs by two-fold serial dilution method; how it was run: as §1
Pseudomonas aeruginosa [26] = assay: Antibacterial activity against Pseudomonas aeruginosa 14-15 after 18 to 24 hrs by two-fold serial dilution method; how it was run: as §2
Enterococcus faecium [27] = assay: Antibacterial activity against Enterococcus faecium 14-2 after 18 to 24 hrs by two-fold serial dilution method; how it was run: as §2
Escherichia coli [28] = assay: Antibacterial activity against extended-spectrum beta-lactamase producing Escherichia coli 14-2 after 18 to 24 hrs by two-fold serial dilution method; how it was run: as §2
Escherichia coli [29] = assay: Antibacterial activity against Escherichia coli 14-2 after 18 to 24 hrs by two-fold serial dilution method; how it was run: as §2
Escherichia coli [30] = assay: Antibacterial activity against extended-spectrum beta-lactamase producing Escherichia coli 14-1 after 18 to 24 hrs by two-fold serial dilution method; how it was run: as §2
Klebsiella pneumoniae [31] = assay: Antibacterial activity against Klebsiella pneumoniae 14-2 after 18 to 24 hrs by two-fold serial dilution method; how it was run: as §2
Klebsiella pneumoniae [32] = assay: Antibacterial activity against Klebsiella pneumoniae 14-3 after 18 to 24 hrs by two-fold serial dilution method; how it was run: as §2
Pseudomonas aeruginosa [33] = assay: Antibacterial activity against Pseudomonas aeruginosa 14-14 after 18 to 24 hrs by two-fold serial dilution method; how it was run: as §2
Klebsiella pneumoniae [34] = assay: Antibacterial activity against extended-spectrum beta-lactamase producing Klebsiella pneumoniae 14-19 after 18 to 24 hrs by two-fold serial dilution method; how it was run: as §2

Row | SMILES | MIC [1] [µg/mL] | MIC (Enterococcus faecalis [2]) [µg/mL] | MIC (Streptococcus pneumoniae) [µg/mL] | MIC (Staphylococcus aureus [3]) [µg/mL] | MIC (Klebsiella pneumoniae [4]) [µg/mL] | MIC (Enterococcus faecium [5]) [µg/mL] | MIC (Klebsiella pneumoniae [6]) [µg/mL] | MIC (Enterococcus faecium [7]) [µg/mL] | MIC (Staphylococcus aureus [8]) [µg/mL] | MIC (Pseudomonas aeruginosa [9]) [µg/mL] | MIC90 [10] [µg/mL] | MIC [11] [µg/mL] | MIC (Staphylococcus aureus [12]) [µg/mL] | MIC (Staphylococcus aureus [13]) [µg/mL] | MIC [14] [µg/mL] | MIC (Escherichia coli [15]) [µg/mL] | MIC [16] [µg/mL] | MIC (Escherichia coli [17]) [µg/mL] | MIC (Klebsiella pneumoniae [18]) [µg/mL] | MIC (Staphylococcus aureus [19]) [µg/mL] | further results
1 | CO/N=C1/CN(c2nc3c(cc2F)c(=O)c(C(=O)O)cn3-c2nc(N)c(F)cc2F)CC1(C)CNC1CC1 (stereo not given) | 32 (≈ 60.2 µM) | 128 (≈ 241 µM) | 4 (≈ 7.53 µM) | 32 (≈ 60.2 µM) | > 128 | 64 (≈ 120 µM) | > 128 | 128 (≈ 241 µM) | 0.25 (≈ 0.47 µM) | 128 (≈ 241 µM) | 15.6 (≈ 29.4 µM) | 128 (≈ 241 µM) | 32 (≈ 60.2 µM) | 16 (≈ 30.1 µM) | 64 (≈ 120 µM) | > 128 | 128 (≈ 241 µM) | 16 (≈ 30.1 µM) | > 128 | 16 (≈ 30.1 µM) | MIC (Enterococcus faecalis [20]): 8 µg/mL (≈ 15.1 µM); MIC (Staphylococcus aureus [21]): 8 µg/mL (≈ 15.1 µM); MIC (Pseudomonas aeruginosa [22]): > 128 µg/mL; MIC (Pseudomonas aeruginosa [23]): 128 µg/mL (≈ 241 µM); MIC (Klebsiella pneumoniae [24]): > 128 µg/mL; MIC [25]: 128 µg/mL (≈ 241 µM); MIC (Pseudomonas aeruginosa [26]): 128 µg/mL (≈ 241 µM); MIC (Enterococcus faecium [27]): 64 µg/mL (≈ 120 µM); MIC (Escherichia coli [28]): > 128 µg/mL; MIC (Escherichia coli [29]): 128 µg/mL (≈ 241 µM); MIC (Escherichia coli [30]): 128 µg/mL (≈ 241 µM); MIC (Klebsiella pneumoniae [31]): > 128 µg/mL; MIC (Klebsiella pneumoniae [32]): > 128 µg/mL; MIC (Pseudomonas aeruginosa [33]): > 128 µg/mL; MIC (Klebsiella pneumoniae [34]): > 128 µg/mL
2 | CC1(CNC2CC2)CN(c2nc3c(cc2F)c(=O)c(C(=O)O)cn3-c2nc(N)c(F)cc2F)C/C1=N/OCc1ccccc1 (stereo not given) | 128 (≈ 211 µM) | 32 (≈ 52.7 µM) | 8 (≈ 13.2 µM) | 32 (≈ 52.7 µM) | > 128 | 128 (≈ 211 µM) | > 128 | > 128 | 1 (≈ 1.65 µM) | 128 (≈ 211 µM) | 16 (≈ 26.3 µM) | 64 (≈ 105 µM) | 16 (≈ 26.3 µM) | 8 (≈ 13.2 µM) | 64 (≈ 105 µM) | > 128 | 32 (≈ 52.7 µM) | 64 (≈ 105 µM) | > 128 | 16 (≈ 26.3 µM) | MIC (Enterococcus faecalis [20]): 16 µg/mL (≈ 26.3 µM); MIC (Staphylococcus aureus [21]): 4 µg/mL (≈ 6.58 µM); MIC (Pseudomonas aeruginosa [22]): > 128 µg/mL; MIC (Pseudomonas aeruginosa [23]): 128 µg/mL (≈ 211 µM); MIC (Klebsiella pneumoniae [24]): > 128 µg/mL; MIC [25]: 128 µg/mL (≈ 211 µM); MIC (Pseudomonas aeruginosa [26]): 128 µg/mL (≈ 211 µM); MIC (Enterococcus faecium [27]): 32 µg/mL (≈ 52.7 µM); MIC (Escherichia coli [28]): > 128 µg/mL; MIC (Escherichia coli [29]): > 128 µg/mL; MIC (Escherichia coli [30]): > 128 µg/mL; MIC (Klebsiella pneumoniae [31]): > 128 µg/mL; MIC (Klebsiella pneumoniae [32]): 128 µg/mL (≈ 211 µM); MIC (Pseudomonas aeruginosa [33]): 128 µg/mL (≈ 211 µM); MIC (Klebsiella pneumoniae [34]): > 128 µg/mL
3 | Nc1nc(-n2cc(C(=O)O)c(=O)c3cc(F)c(N4C/C(=N/OCc5ccccc5)C(CNC5CC5)C4)nc32)c(F)cc1F (stereo not given) | 128 (≈ 216 µM) | 64 (≈ 108 µM) | 16 (≈ 27 µM) | 8 (≈ 13.5 µM) | 128 (≈ 216 µM) | 128 (≈ 216 µM) | > 128 | 64 (≈ 108 µM) | 0.015 (≈ 0.0253 µM) | 128 (≈ 216 µM) | > 32 | 128 (≈ 216 µM) | 64 (≈ 108 µM) | 32 (≈ 53.9 µM) | 128 (≈ 216 µM) | > 128 | 64 (≈ 108 µM) | 8 (≈ 13.5 µM) | 64 (≈ 108 µM) | 16 (≈ 27 µM) | MIC (Enterococcus faecalis [20]): 8 µg/mL (≈ 13.5 µM); MIC (Staphylococcus aureus [21]): 32 µg/mL (≈ 53.9 µM); MIC (Pseudomonas aeruginosa [22]): 128 µg/mL (≈ 216 µM); MIC (Pseudomonas aeruginosa [23]): 128 µg/mL (≈ 216 µM); MIC (Klebsiella pneumoniae [24]): > 128 µg/mL; MIC [25]: 64 µg/mL (≈ 108 µM); MIC (Pseudomonas aeruginosa [26]): 128 µg/mL (≈ 216 µM); MIC (Enterococcus faecium [27]): 64 µg/mL (≈ 108 µM); MIC (Escherichia coli [28]): > 128 µg/mL; MIC (Escherichia coli [29]): > 128 µg/mL; MIC (Escherichia coli [30]): 64 µg/mL (≈ 108 µM); MIC (Klebsiella pneumoniae [31]): 128 µg/mL (≈ 216 µM); MIC (Klebsiella pneumoniae [32]): > 128 µg/mL; MIC (Pseudomonas aeruginosa [33]): 128 µg/mL (≈ 216 µM); MIC (Klebsiella pneumoniae [34]): 128 µg/mL (≈ 216 µM)
